{"data": "Measurements from different studies", "read-out": "microbial growth", "note": "Lines come from different studies, so protocols differ."}
{"SMILES": "CC1=NN(CNc2ccc(O)cc2)C(=O)C1=NNn1c(-c2ccccc2)nc2ccccc2c1=O", "organism": "Aspergillus niger", "test": "broth dilution", "MIC": "107 µM"}
{"SMILES": "CCCCCCCCCCCCCCN1CCOCC1", "organism": "Lodderomyces parapsilosis", "test": "broth dilution", "test system": "ATCC22019", "setting": "48 h", "MIC": "> 31.3 µg/mL"}
{"SMILES": "CC1=NN(CNc2ccccc2[N+](=O)[O-])C(=O)C1=NNn1c(-c2ccccc2)nc2ccccc2c1=O", "organism": "Aspergillus niger", "test": "broth dilution", "MIC": "50.4 µM"}
{"SMILES": "CCCCCCCCCN1CCNCC1", "organism": "Lodderomyces parapsilosis", "test": "broth dilution", "test system": "ATCC22019", "setting": "48 h", "MIC": "> 31.3 µg/mL"}
{"SMILES": "C=CCn1c(-c2ccc([N+](=O)[O-])cc2)nc2ccccc21", "organism": "Aspergillus niger", "test system": "ATCC16404", "MIC": "256 µg/mL"}
{"SMILES": "CCOCCn1cnc2nc(NCc3ccc(Cl)c(Cl)c3)[nH]c(=O)c21", "organism": "Bacteroides fragilis", "test": "agar dilution", "setting": "48 h", "MIC": "> 32 µg/mL"}
{"SMILES": "CCCCCCCCCCN1CCNCC1", "organism": "Lodderomyces parapsilosis", "test": "broth dilution", "test system": "ATCC22019", "setting": "48 h", "MIC": "15.6 µg/mL"}
{"SMILES": "Cc1ccc(C)n1-c1ccc(-c2nnc(-c3c(Cl)cccc3Cl)[nH]2)cc1", "organism": "Aspergillus niger", "test": "broth dilution", "test system": "ATCC6275", "MIC": "2 µg/mL"}
{"SMILES": "O=C(c1cc(O)c(O)c(O)c1)c1cc2ccccc2o1", "organism": "Lodderomyces parapsilosis", "test": "broth dilution", "MIC": "16 µg/mL"}
{"SMILES": "CCCCCCCCCCCCN1CCNCC1", "organism": "Lodderomyces parapsilosis", "test": "broth dilution", "test system": "ATCC22019", "setting": "48 h", "MIC": "1.95 µg/mL"}
{"SMILES": "Cc1ncc([N+](=O)[O-])n1CCO", "organism": "Bacteroides fragilis", "test": "agar dilution", "setting": "48 h", "MIC": "1 µg/mL"}
{"SMILES": "Cc1ccc(C)n1-c1ccc(-c2nnco2)cc1", "organism": "Aspergillus niger", "test": "broth dilution", "test system": "ATCC6275", "MIC": "125 µg/mL"}
{"SMILES": "O=[N+]([O-])c1ccc(-c2nc3ccccc3n2Cc2ccccc2)cc1", "organism": "Aspergillus niger", "test system": "ATCC16404", "MIC": "64 µg/mL"}
{"SMILES": "CCCCCCCCCCCN1CCNCC1", "organism": "Lodderomyces parapsilosis", "test": "broth dilution", "test system": "ATCC22019", "setting": "48 h", "MIC": "7.8 µg/mL"}
{"SMILES": "Clc1ccccc1-c1nc2ccccc2[nH]1", "organism": "Aspergillus niger", "test system": "ATCC16404", "MIC": "512 µg/mL"}
{"SMILES": "Cc1ccc(C)n1-c1ccc(-c2nnc(-c3ccccc3Cl)[nH]2)cc1", "organism": "Aspergillus niger", "test": "broth dilution", "test system": "ATCC6275", "MIC": "8 µg/mL"}
{"SMILES": "CCCCCCCCCCCCCCN1CCNCC1", "organism": "Lodderomyces parapsilosis", "test system": "ATCC22019", "MIC": "0.975 µg/mL"}
{"SMILES": "O=[N+]([O-])c1cccc(-c2nc3ccccc3[nH]2)c1", "organism": "Aspergillus niger", "test system": "ATCC16404", "MIC": "512 µg/mL"}
{"SMILES": "CC1=NN(CNc2ccc(C(=O)O)cc2)C(=O)C1=NNn1c(-c2ccccc2)nc2ccccc2c1=O", "organism": "Aspergillus niger", "test": "broth dilution", "MIC": "50.5 µM"}
{"SMILES": "Cc1ccc2nc(-c3ccc([N+](=O)[O-])cc3)n(Cc3ccc(Cl)cc3)c2c1", "organism": "Aspergillus niger", "test system": "ATCC16404", "MIC": "64 µg/mL"}
{"SMILES": "CCc1cc(Nc2cc(=O)n(CCCCO)c(=O)[nH]2)ccc1C", "organism": "Bacteroides fragilis", "test": "agar dilution", "setting": "48 h", "MIC": "> 32 µg/mL"}
{"SMILES": "Cc1ccc2nc(-c3ccc([N+](=O)[O-])cc3)[nH]c2c1", "organism": "Aspergillus niger", "test system": "ATCC16404", "MIC": "512 µg/mL"}
{"SMILES": "Cc1ccc(C)n1-c1ccc(-c2nnc(-c3cccc([N+](=O)[O-])c3)[nH]2)cc1", "organism": "Aspergillus niger", "test": "broth dilution", "test system": "ATCC6275", "MIC": "31.2 µg/mL"}
{"SMILES": "CCCCCCCCCCCN1CCN(CC(O)(Cn2cncn2)c2ccc(F)cc2F)CC1 (stereo not shown)", "organism": "Lodderomyces parapsilosis", "test": "broth dilution", "test system": "ATCC22019", "setting": "48 h", "MIC": "0.24 µg/mL"}
{"SMILES": "C=CCn1c(-c2ccc(OC)c(OC)c2)nc2ccccc21", "organism": "Aspergillus niger", "test system": "ATCC16404", "MIC": "512 µg/mL"}
